Measurements as given in ChEMBL document CHEMBL1135475, “One-pot synthesis of benzo[b]furan and indole inhibitors of tubulin polymerization” (J Med Chem, 2002).

Experiments:
[1] = target: Tubulin (Bos taurus) (UniProt Q6B856+Q862L2+Q862F3); test: Percent inhibition of 5 uM of [3H]colchicine binding to 1 uM of tubulin by 5 uM of compound after a 10 minute incubation at 37 degrees C; format: protein assay
Outline: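 Tubulin purified to electrophoretic homogeneity from bovine brain, used at 1.0 µM with [3H]colchicine and inhibitor both at 5.0 µM. […] At least two independent experiments per compound.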

[2] = target: Tubulin (Bos taurus, UniProt Q6B856+Q862L2+Q862F3); test: Inhibition of tubulin (10 uM) polymerization, after a 20 min incubation at 30 degrees Centigrade; format: functional

| IC50 [2] [µM] | Compound | inhibition [1] [%] |
| --- | --- | --- |
| – | COc1ccc(-c2oc3cc(OC)ccc3c2C(=O)c2cc(OC)c(OC)c(OC)c2)cc1 | 77 |
| > 40 | COc1ccc(-c2oc3cc(OC)ccc3c2-c2cc(OC)c(OC)c(OC)c2)cc1 | – |
| – | COc1ccc2c(C(=O)c3cc(OC)c(OC)c(OC)c3)c(-c3ccc(OC)c(O)c3)sc2c1 | 21 |
